Data as given in publication PMC9464755 (Advances in Therapy, 2022).
≈ marks a conversion by molar mass, not a printed value. Read-outs that look alike come from different tables or passages of the source. Values belong to the compound of their own block, whether it stands above or below them.

Legend:
[1] = cited from earlier work
[2] = cited from earlier work; remark: listed apart in the source
[3] = once-daily administration; cited from earlier work
[4] = tested on: cytochrome P450 (CYP) 3A4; settings: in vitro study; cited from earlier work
[5] = healthy subjects; cited from earlier work
[6] = cited from earlier work; remark: listed apart in the source
[7] = Steady-state pharmacokinetics of lazertinib with; type: in vivo, human; settings: for CD15, arithmetic mean: 240 mg once daily; for DNAUCss, arithmetic mean / DNCmax,ss, arithmetic mean / DNCD15, arithmetic mean: 40–320 mg once daily; for DNAUCss, arithmetic mean / DNCmax,ss, arithmetic mean: steady state
Summary of the method: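 NSCLC patients dosed once daily, fasting, in 21-day cycles. AUCss and Cmax,ss came from non-compartmental analysis using actual sampling times over the dosing interval after the 22nd dose (cycle 2 day 1). CD15 is the trough before the 15th dose. Groups were compared using dose-normalized values within the dose-proportional range, plus raw values at 240 mg. Analysis was ANOVA on log-transformed values with group as fixed effect; geometric mean ratios with 90% CI.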

[8] = co-administered with omeprazole or ranitidine
[9] = co-administered with ranitidine (an H2RA)

SMILES: O=C(c1ccc(F)c(F)c1Nc1ccc(I)cc1F)N1CC(O)([C@@H]2CCCCN2)C1 [cobimetinib]
Fold less solubility ([1]; pH 6.4 compared to pH 1.9): 100 fold | Effect of rabeprazole on exposure ([2]; fed and fasted conditions): did not result in a statistically significant effect

SMILES: C[C@@H](Oc1cc(-c2cnn(C3CCNCC3)c2)cnc1N)c1c(Cl)ccc(F)c1Cl [crizotinib]
Solubility ([1]; pH 1.6): > 10000 µg/mL | Solubility ([1]; pH 7.7): 100 µg/mL (≈ 0.222 mM) | Effect of esomeprazole on pharmacokinetics [2]: no clinically significant effect

SMILES: C#Cc1cccc(Nc2ncnc3cc(OCCOC)c(OCCOC)cc23)c1 [erlotinib]
AUC decreased by [2, 8]: 30–45% | Cmax decreased by [2, 8]: 50–60%

SMILES: COc1cc2ncnc(Nc3ccc(F)c(Cl)c3)c2cc1OCCCN1CCOCC1 [gefitinib]
AUC decreased to [2, 9]: 45% | Cmax decreased to [2, 9]: 70%

Reduction of exposure by ARAs at the steady state ([7]; ARA group versus non-ARA group): approximately 10% | Effect of co-administered ARAs on the steady state pharmacokinetics ([7]; ARA group versus non-ARA group, all p values > 0.05): did not significantly affect | CD15, arithmetic mean ([7]; ARA group, trough day 15 of cycle 1, n=10): 159.01 (62.4%) ng/mL | DNAUCss, arithmetic mean ([7]; ARA group, n=19): 25.51 (59.9%) h·ng/mL/mg | DNCmax,ss, arithmetic mean ([7]; ARA group, n=19): 1.97 (50.1%) ng/mL/mg | DNCD15, arithmetic mean ([7]; ARA group, trough day 15 of cycle 1, n=23): 0.66 (62.1%) ng/mL/mg | CD15, arithmetic mean ([7]; Non-ARA group, trough day 15 of cycle 1, n=115): 175.70 (59.4%) ng/mL | DNAUCss, arithmetic mean ([7]; Non-ARA group, n=105): 27.61 (42.9%) h·ng/mL/mg | DNCmax,ss, arithmetic mean ([7]; Non-ARA group, n=105): 2.14 (44.3%) ng/mL/mg | DNCD15, arithmetic mean ([7]; Non-ARA group, trough day 15 of cycle 1, n=203): 0.72 (63.4%) ng/mL/mg
SMILES: C=CC(=O)Nc1cc(Nc2nccc(-n3cc(CN(C)C)c(-c4ccccc4)n3)n2)c(OC)cc1N1CCOCC1 [lazertinib, Lazertinib]
Time to reach steady state [3]: ≤ 15 days | Metabolizing enzyme [4]: predominantly metabolized by cytochrome P450 (CYP) 3A4 | Effect of a high-fat meal on the pharmacokinetics [5]: did not significantly affect | Solubility in aqueous media ([6]; between pH 5.0 and 6.0): solubility decreasing | Solubility in aqueous media ([6]; pH 1.2–4.0): soluble | Solubility in aqueous media ([6]; pH 7.0–8.0): practically insoluble

SMILES: COC(=O)c1ccc2c(c1)NC(=O)/C2=C(\Nc1ccc(N(C)C(=O)CN2CCN(C)CC2)cc1)c1ccccc1 [nintedanib]
pH-dependent solubility profile [1]: increased solubility at acidic pH < 3 | Effect of PPI or H2RA on exposure [2]: neither PPI nor H2RA affected

SMILES: Cc1ccc(C(=O)Nc2ccc(CN3CCN(C)CC3)c(C(F)(F)F)c2)cc1C#Cc1cnc2cccnn12 [ponatinib]
Effect of lansoprazole on exposure [2]: did not have a clinically significant effect
